Measured values taken from the RNAGym collection of RNA variant scans (doi:10.1126/science.aae0568).
This sample holds only a part of the variants without activity.

B1: tRNA (parent)
chain: GUUCCGUUGGCGUAAUGGUAACGCGUCUCCCUCCUAAGGAGAAGACUGCGGGUUCGAGUCCCGUACGGAACG

Variants of: B1
Test: yeast fitness relative to wild type (ratio to wild type); higher = fitter; tRNA-Arg(CCU), competitive growth, 37 C, YPD
Outline: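 Genotype frequency changes were the basis for Darwinian fitness relative to wild type. The frequencies came from 100-nucleotide paired-end sequencing of gene amplicons from the start population and each end population of pooled yeast strains with tRNA-Arg(CCU) gene variants at the native locus. Competition ran in YPD at 37°C for 24 hours in six replicates, genotypes needed ≥ 100 starting reads, and estimates < 0.5 were set to 0.5.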

Point of comparison: GUUCCGUUGGCGUAAUGGUAACGCGUGUCCGUCCUUUGGAGAAGACUGCGGGUUCGAGUCCCGUACGGAACG [C27G C31G A36U A37U], yeast fitness 0.615. Against it:
- GUUCCGUUGGCGUAAUGGUAACGCGUGUUCCUCCUAAGGAGAAGACUGUGGGUUCGAGUCCCGUACGGAACG [C27G C29U C49U] — lower, ≤ 0.5
- GUUCCGUUGGCGUAAUGGUAACGCGUGUCCGUCCUAAGGAGAAGACUGAGGGCUCGAGUCCCGUACGGAACG [C27G C31G C49A U53C] — lower, ≤ 0.5
- GUUCCGUUGGCGUAAUGGUAACGCGUGUUCCUCCUAAGGAGAAGACUGUGGGUUCGAGUCCCGUACGGAUCG [C27G C29U C49U A70U] — lower, ≤ 0.5
- GUUCCGUUGGCGUAAUGGUAACGCGUGUCCGUCCUAAGGAGAAGAAUGCGGGUUCGAGUCCCGUACGGAACG [C27G C31G C46A] — higher, 0.932
- GUUCCGUUGGCGUAAUGGUAACGCGUGUCCCUCGUAAGGAGAAGACUGCGGGUACGAGUCCCGUACGGAACG [C27G C34G U54A] — lower, 0.6
- GUUCCGUUGGCGUAAUGGUAACGCGUGUCCAUCCUAAGGAGAAGACUGCGGGUUCGAGUCCCGUACGGUACG [C27G C31A A69U] — lower, 0.589
- GUUCCGUUGGCGUAAUGGUAACGCGUGUCCUUCGUAGGGAGAAAACUGCGGGUUCGAGUCCCGUACGGAACG [C27G C31U C34G A37G G44A] — lower, ≤ 0.5
- GUUCCGUUGGCGUAAUGGUAACGCGUGUCCCUCCUAAGGAGAAGACUGCGGGUUCGAGUCCCGUUCGGAGCG [C27G A65U A70G] — lower, 0.575
- GUUCCGUUGGCGUAAUGGUAACGCGUGUCCCUCCUAACGAGAAGACUGCGGGUUCGAGUCCCGUACGGAACG [C27G G38C] — lower, 0.5
- GUUCCGUUGGCGUAAUGGUAACGCGUGUCGCUCCUAAGGAGAAGACUGCGGGUUCUAGUCCCGUACGGAACG [C27G C30G G56U] — lower, 0.543
- GUUCCGUUGGCGUAAUGGUAACGCGUGUCGCUCCUAAGGGGAAGACUGAGGGUUCGAGUCCCGUUCGGAACG [C27G C30G A40G C49A A65U] — lower, ≤ 0.5
- GUUCCGUUGGCGUAAUGGUAACGCGUGUCCCUCUUAAGGACAAGACUGCGAGUUCGAGUCCCGUACGGAACG [C27G C34U G41C G51A] — lower, ≤ 0.5
- GUUCCGUUGGCGUAAUGGUAACGCGUGUCCCUGCUAAGGAGAAGACUGCGGGUUCGCGUCCCGUACGGAACG [C27G C33G A57C] — lower, ≤ 0.5
- GUUCCGUUGGCGUAAUGGUAACGCGUGUCCCUCCUAACGAGAAGACUGCGGGUUCGAGUCCCGAACGGAACG [C27G G38C U64A] — lower, ≤ 0.5
- GUUCCGUUGGCGUAAUGGUAACGCGUGUCCUUCGUAGGGAGAAGACUGCGGGUUCGAGUCCCGUCCGGAACG [C27G C31U C34G A37G A65C] — lower, ≤ 0.5
- GUUCCGUUGGCGUAAUGGUAACGCGUGUCCCUCCUAAGGAGAAGACUGCGGGUUCGUGUCCUGUACGGAACG [C27G A57U C62U] — higher, 0.62
- GUUCCGUUGGCGUAAUGGUAACGCGUGUCUAUGCUAAGGAGAAGACUGUGGGUUCGACUCCCGUACGGAACG [C27G C30U C31A C33G C49U G58C] — lower, ≤ 0.5
- GUUCCGUUGGCGUAAUGGUAACGCGUGUCCCUCCUAAGGAGAAGUCUGCGGGUUAGAGUCCCGUACGGAACG [C27G A45U C55A] — lower, ≤ 0.5
- GUUCCGUUGGCGUAAUGGUAACGCGUGUCCCUCCUAAGGAGAAGACUGCGGGUUCGAGUUCCGUACCGAACG [C27G C60U G67C] — lower, ≤ 0.5
- GUUCCGUUGGCGUAAUGGUAACGCGUGUCCGUCCUAAGGAGAAGACUGCGGGUUCGAGUCCCUUACGGAACG [C27G C31G G63U] — lower, ≤ 0.5
- GUUCCGUUGGCGUAAUGGUAACGCGUGUCCAUCCUAAGGAGAAGACUGCGGGUUCGAGUCCCGUACGGAUCG [C27G C31A A70U] — lower, ≤ 0.5
- GUUCCGUUGGCGUAAUGGUAACGCGUGUCUCUCCUAAGGAGAAGAAUGCGGGUUCGAGUCCCGUACGGAACG [C27G C30U C46A] — higher, 0.655
- GUUCCGUUGGCGUAAUGGUAACGCGUGUUCCUCCUAUGGAGAAGACUGCGGGUUCGAGUCCCGUACGGAACG [C27G C29U A37U] — lower, ≤ 0.5
- GUUCCGUUGGCGUAAUGGUAACGCGUGUCCCUCCUAAGGAGAAGACUGUGGGUUGGAGUCCCGUACGGAACG [C27G C49U C55G] — lower, ≤ 0.5
- GUUCCGUUGGCGUAAUGGUAACGCGUGUCCCUCCUAAGGAGAAGACUGCGGGUUCGAGUCCCGUGCGGAACG [C27G A65G] — higher, 0.694
- GUUCCGUUGGCGUAAUGGUAACGCGUGUCCCUCCUAAGGAGAAGACUGCGGGUUCGAGUCCCGUUCGGAACG [C27G A65U] — higher, 0.713
- GUUCCGUUGGCGUAAUGGUAACGCGUGUCCCUCCUAAGGAGAAGACUGCGGGUUCGGGGCCCGUACGGAACG [C27G A57G U59G] — lower, ≤ 0.5
- GUUCCGUUGGCGUAAUGGUAACGCGUGUCUCUCCUAAGGAGAAGACUGCGGGUUCGAGUCCCGUAUGGAACG [C27G C30U C66U] — lower, ≤ 0.5
- GUUCCGUUGGCGUAAUGGUAACGCGUGUCCCUCGUAAGGAGAAGGCUGCGCGUUCGAGUCCCGUACGGAGCG [C27G C34G A45G G51C A70G] — lower, ≤ 0.5
- GUUCCGUUGGCGUAAUGGUAACGCGUGUCCCUCCUAAGGAGAAGACUGCGGGUUCGAGUCCCGUACGGACCG [C27G A70C] — higher, 0.786
- GUUCCGUUGGCGUAAUGGUAACGCGUGUCCCUCCUAAGGAGAAGACUGCGGGUUCGAGUUGCGUACGGAACG [C27G C60U C61G] — higher, 0.681
- GUUCCGUUGGCGUAAUGGUAACGCGUGUCCCUCCUAAGGAGAAGACUGCGGGUUCGAGUCCCGUUGGGAACG [C27G A65U C66G] — lower, ≤ 0.5
- GUUCCGUUGGCGUAAUGGUAACGCGUGUCCAUGCUAAGGAGAAGACUGUGGGUUCGACUCCCGUACGGAUCG [C27G C31A C33G C49U G58C A70U] — lower, ≤ 0.5
- GUUCCGUUGGCGUAAUGGUAACGCGUGUCCCUCCUAAGGAGAAGAAUGCGGGUUCGAGUCCCGUACGGAACG [C27G C46A] — higher, 0.933
- GUUCCGUUGGCGUAAUGGUAACGCGUGUCCCUCCUAAGGAGAAGAUUGCGGGUUCGAGUCCCGUACGGAACG [C27G C46U] — higher, 0.972
- GUUCCGUUGGCGUAAUGGUAACGCGUGUCCCUCCUAAGGAGAAGAGUGCGGGUUCGAGUCCCGUACGGAACG [C27G C46G] — higher, 1.11
